The results in this text go back to PubChem BioAssay AID488820 (Broad Institute, 2010).

Activity calls are given as the source filed them.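 The calls were made as follows: active = compounds raising nuclear GFP-tagged hypoxia factor signal, with fitted half-maximal dose at or below the top valid dose; inconclusive = flat response of 30 to 70% activation, or poor curve fit; inactive = the rest, including opposite-direction effects.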

The first assay has as its system U2OS HIF1a-GFP, nuclear intensity imaging. Put plainly: HIF1a nuclear accumulation inducers, dose response, imaging, U2OS HIF1a-GFP, high content, dry powder (AID 488820).
Conditions: not given
The method in brief: (§1)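 Material: U2OS cells with GFP-HIF1alpha | Input: 2,000 cells/well | Replicates: Duplicate | Doses: 8-point, 3-fold series | Buffer or medium: Culture medium lacking phenol red | Incubation: 24 h compound exposure at 37 °C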
The term AC50 denotes the midpoint of the concentration-response curve, whichever way the signal moves. Regarding `Cc1ccc(Nc2nc(-c3ccccn3)nnc2-c2ccccc2)cn1`, the AC50 is 7.08 µM.
On the same count and under the same terms, next, `Cc1cccc(CNc2nc(-c3ccccn3)nnc2-c2ccccc2)c1`: 0.621 µM.
In the case of `OCCCNc1nc(-c2ccccn2)nnc1-c1ccccc1`, the AC50 was 5.73 µM.
The same measure, in the same setting: next, `Cc1ccc(CNc2nc(-c3ccccn3)nnc2-c2ccccc2)cc1`: 1.1 µM.
Regarding `c1ccc(-c2cnc(Nc3nc(-c4ccccn4)nnc3-c3ccccc3)s2)cc1`, the AC50 was 17.7 µM.
Regarding `CN(C)c1nc(-c2ccccn2)nnc1-c1ccccc1`, the AC50 is 2.94 µM.
On the same count and under the same terms, then `c1ccc(-c2nnc(-c3ccccn3)nc2NCCN2CCOCC2)cc1`, with 5.41 µM; and `c1ccc(-c2nnc(-c3ccccn3)nc2N2CCC(N3CCOCC3)CC2)cc1`, with 6.51 µM; and `O=C(NCC1CC1)c1cc(-c2ccccc2)on1`, with 16.1 µM.
In the case of `Cc1cccc(Nc2nc(-c3ccccn3)nnc2-c2ccccc2)n1`, the AC50 is 2.98 µM.
Still for that read-out and setting: then `CC(C)(C)CCNc1nc(-c2ccccn2)nnc1-c1ccccc1`, with 3.27 µM.
As to `O=C(NCCCO)c1cc(-c2ccccc2)on1`, the AC50 was 6.09 µM.
On the same count and under the same terms, then `c1ccc(-c2nnc(-c3ccccn3)nc2NCC2CC2)cc1`, with 3.37 µM; and `O=C(NCCCn1ccnc1)c1cc(-c2ccccc2)on1`, with 8.03 µM.
Still for that read-out and setting: next, `c1ccc(-c2nnc(-c3ccccn3)nc2Nc2nc3ccccc3s2)cc1`: 5.32 µM.
On to `O=C(NCCCCO)c1cc(-c2ccccc2)on1`, for which the AC50 was 2.1 µM.
Turning to `CN1CCN(c2nc(-c3ccccn3)nnc2-c2ccccc2)CC1`, the AC50 was 5.11 µM.
On the same count and under the same terms, next, `c1ccc(-c2csc(Nc3nc(-c4ccccn4)nnc3-c3ccccc3)n2)cc1`: 10.1 µM; `c1ccc(-c2nnc(-c3ccccn3)nc2NCCCN2CCOCC2)cc1`: 2.42 µM.
As for `c1ccc(CNc2nc(-c3ccccn3)nnc2-c2ccccc2)cc1`, the AC50 was 3.08 µM.
In the case of `c1ccc(-c2nnc(-c3ccccn3)nc2N2CCN(c3ccncc3)CC2)cc1`, the AC50 is 2.68 µM.
On to `c1ccc(-c2nnc(-c3ccccn3)nc2Nc2cnc3ccccc3n2)cc1`, for which the AC50 is 5.59 µM.
On the same count and under the same terms, next, `O=C(NCCN1CCOCC1)c1cc(-c2ccccc2)on1`: 6.66 µM.
Consider `Cn1c(-c2ccccc2)cnc1Nc1nc(-c2ccccn2)nnc1-c1ccccc1`, for which the AC50 was 4.31 µM.
`CCCCNC(=O)c1cc(-c2ccccc2)on1`: the AC50 is 6.16 µM.
In the case of `c1ccc(-c2nnc(-c3ccccn3)nc2NCC2CCCCC2)cc1`, the AC50 is 0.882 µM.
As for `O=C(NCCCN1CCOCC1)c1cc(-c2ccccc2)on1`, the AC50 is 18.1 µM.
For `C=CCNc1nc(-c2ccccn2)nnc1-c1ccccc1`, the AC50 is 2.7 µM.
With `Cc1ccccc1CNc1nc(-c2ccccn2)nnc1-c1ccccc1`, the AC50 is 2.73 µM.
On to `c1ccc(-c2nnc(Nc3nc(-c4ccccn4)nnc3-c3ccccc3)s2)cc1`, for which the AC50 was 7.41 µM.

Test system in a further assay: not listed separately
The assay is described as above. The conditions noted are these: U2OS HIF1a-GFP, nuclear intensity imaging; at 38 µM (top of the series). The method in brief:
as §1
On to `Cc1cccc(CNC(=O)c2cc(-c3ccccc3)on2)c1`, for which the activation was 11.8% (inactive).
The same measure, in the same setting: then `O=C(NCCN1CCCCC1)c1cc(-c2ccccc2)on1`, with 31.8% (inactive).
For the molecule `O=C(NC1Cc2ccccc2C1)c1cc(-c2ccccc2)on1`, the activation was 6.89% (inactive).
Regarding `Cc1ccc(NC(=O)c2cc(-c3ccccc3)on2)cn1`, the activation is 25.1% (inactive).
Still for that read-out and setting: next, `O=C(Nc1ccc2ccccc2n1)c1cc(-c2ccccc2)on1`: -3.83% (inactive); `Cc1cccc(NC(=O)c2cc(-c3ccccc3)on2)n1`: 9.15% (inactive).
In the case of `CN(C)CCNC(=O)c1cc(-c2ccccc2)on1`, the activation is 6.65% (inactive).
Consider `O=C(Nc1nnc(-c2ccccc2)s1)c1cc(-c2ccccc2)on1`, for which the activation was -0.482% (inactive).
As to `O=C(Nc1ncc2ccccc2n1)c1cc(-c2ccccc2)on1`, the activation was 1.57% (inactive).
Regarding `O=C(c1cc(-c2ccccc2)on1)N1CCc2cccnc21`, the activation is -2.04% (inactive).
With `O=C(c1cc(-c2ccccc2)on1)N1CCN(c2ccncc2)CC1`, the activation is 31% (inactive).
As to `CN1CCN(C(=O)c2cc(-c3ccccc3)on2)CC1`, the activation is 3.08% (inactive).
Regarding `O=C(NCc1ccccc1)c1cc(-c2ccccc2)on1`, the activation is 15.8% (inactive).
Take `Cc1ccccc1CNC(=O)c1cc(-c2ccccc2)on1`: the activation is 23% (inactive).
Turning to `O=C(Nc1cn2ccccc2n1)c1cc(-c2ccccc2)on1`, the activation is 1.49% (inactive).
Consider `O=C(Nc1nc(-c2ccccc2)cs1)c1cc(-c2ccccc2)on1`, for which the activation is 4.03% (inactive).
In the case of `Cn1c(NC(=O)c2cc(-c3ccccc3)on2)nc2ccccc21`, the activation was -0.56% (inactive).
With `O=C(Nc1nc2ccccc2s1)c1cc(-c2ccccc2)on1`, the activation is 12.2% (inactive).
As to `Cn1c(-c2ccccc2)cnc1NC(=O)c1cc(-c2ccccc2)on1`, the activation is -4.96% (inactive).
As for `O=C(c1cc(-c2ccccc2)on1)N1CCC(N2CCCC2)CC1`, the activation is 12.8% (inactive).
In the case of `CC(C)(C)CCNC(=O)c1cc(-c2ccccc2)on1`, the activation is 17.6% (inactive).
For `O=C(NC1CCc2ccccc2C1)c1cc(-c2ccccc2)on1` (stereo not drawn), the activation is 30.1% (inactive).
As to `O=C(Nc1ncc(-c2ccccc2)o1)c1cc(-c2ccccc2)on1`, the activation is 7.7% (inactive).
On the same count and under the same terms, then `Cc1ccc(CNC(=O)c2cc(-c3ccccc3)on2)cc1`, with 12.8% (inactive); and `O=C(NCC1CCCCC1)c1cc(-c2ccccc2)on1`, with 18.3% (inactive).
Regarding `O=C(c1cc(-c2ccccc2)on1)N1CCC(CO)CC1`, the activation was -4.8% (inactive).
For the molecule `O=C(Nc1cnc2ccccc2c1)c1cc(-c2ccccc2)on1`, the activation is 5.39% (inactive).
Regarding `O=C(c1cc(-c2ccccc2)on1)N1CCC(N2CCOCC2)CC1`, the activation was 14.1% (inactive).
